Measured values gathered from unrelated publications.
Protocols differ between the studies behind these lines.
HTR1F: 5-hydroxytryptamine receptor 1F (HTR1F, Homo sapiens, UniProt P30939)
DUOX2: DUOX2 (Homo sapiens, UniProt Q9NRD8)
MPO: Myeloperoxidase (MPO, Homo sapiens, UniProt P05164)

CN1CCN2c3ccccc3Cc3ccccc3C2C1 (stereo not shown)
EC50 (HTR1F; G protein activation, agonist, BRET): 0.0475 µM

O=c1oc(-c2cccnc2)nc2ccccc12
IC50 (Plasma kallikrein (KLKB1, Homo sapiens, UniProt P03952); enzyme activity, inhibitor, absorbance): > 50 µM

Cc1coc2c1C(=O)C(=O)c1c-2ccc2c1CCCC2(C)CO (stereo not shown)
IC50 (DUOX2; enzyme activity, inhibitor; cell membranes): 8.9 µM

COc1ccc(CNC(=O)c2cc3c(cc2[N+](=O)[O-])OCO3)cc1
IC50 (MPO; enzyme activity, inhibitor): 4.5 µM

C[C@H]1COC2=C1C(=O)C(=O)c1c2ccc2c1CCCC2(C)C
IC50 (DUOX2; enzyme activity, inhibitor; cell membranes): 2.1 µM

C[C@@H]1CN(C(=O)[C@@H]2CN(C(C)(C)C)C[C@H]2c2ccc(F)cc2F)C[C@H](C)[C@@]1(O)c1ccccc1
Ki (Melanocortin receptor 4 (MC4R, Homo sapiens, UniProt P32245); ligand displacement, radioligand): 0.199 µM

Nc1ncnc2c1ncn2[C@@H]1O[C@H](COP(=O)(O)OP(=O)(O)OP(=O)(O)OP(=O)(O)OP(=O)(O)OC[C@H]2O[C@@H](n3cnc4c(N)ncnc43)[C@H](O)[C@@H]2O)[C@@H](O)[C@H]1O
Kd (adk (Escherichia coli, UniProt P69441); binding, ITC): 0.2 µM

CCOc1ccccc1OCCN[C@H](C)Cc1ccc(OC)c(S(N)(=O)=O)c1
IC50 (Anoctamin-1 (Ano1, Mus musculus, UniProt Q8BHY3); ion current, inhibitor, patch clamp): 7.22 µM

CCCC(=O)NCCCN1CCc2c([nH]c3ccc(Cl)cc23)C1
IC50 (Sodium-dependent noradrenaline transporter (SLC6A2, Homo sapiens, UniProt P23975); transporter uptake, inhibitor): 250 µM

CC(=O)c1cccc(NC(=O)c2cc3c(cc2[N+](=O)[O-])OCO3)c1
IC50 (MPO; enzyme activity, inhibitor): 10 µM

CC(C)CCC[C@@H](C)[C@H]1CC[C@H]2[C@@H]3CC[C@H]4C[C@H](N)CC[C@]4(C)[C@H]3CC[C@]12C
IC50 (Phosphatidylinositol 3,4,5-trisphosphate 5-phosphatase 1 (INPP5D, Homo sapiens, UniProt Q92835); enzyme activity, inhibitor, absorbance; pH 7.4): 22.4 µM

CN(C)CCOC1=Cc2ccccc2Sc2ccc(Cl)cc21
EC50 (HTR1F; G protein activation, agonist, BRET): 1.82 µM

O=c1oc2cc(O)ccc2c2ccc(O)cc12
Kd (Glutaminase kidney isoform, mitochondrial (GLS, Homo sapiens, UniProt O94925); binding, SPR): 0.000266 µM
